These results are taken from ChEMBL document CHEMBL4725282, “Discovery of a Conformationally Constrained Oxazolidinone with Improved Safety and Efficacy Profiles for the Treatment of Multidrug-Resistant Tuberculosis” (J Med Chem, 2020).

The pIC50 is the IC50 on a negative log10 scale, so that one unit is a factor of ten.

pIC50: −log10 of the molar value.

Series [1] is described as follows: Genotoxicity in CHO-WBL cells assessed as chromosome aberration at 90 to 397.1 ug/ml measured after 20 hrs in presence of S9 fraction by Giemsa staining based. The note with it: chinese hamster, s9, 20 h, dose 90-397.1 µg/ml. The class given is toxicity, subcellular, Cricetulus griseus. The procedure, abridged: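 CHO-WBL cells in McCoy's 5A with 10% FBS, seeded 20-24 h before treatment. Compound in DMSO, with or without serum-free S-9 mix. Treatment either 3 h, then HBSS wash and 17 h further culture, or 20 h; harvest at 20 h from treatment start. Colcemid 0.1 μg/mL for the final 2 h, hypotonic KCl, methanol:acetic acid fixation, Giemsa stain. 300 metaphases per concentration (150 per duplicate flask) scored.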

Series [2] deals with Cytochrome P450 2C19 (Homo sapiens, UniProt P33261). Description: Inhibition of CYP2C19 in human liver microsomes after 20 mins by LC-MS/MS analysis. Type of series: ADME. The procedure, abridged:
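Human liver microsomes (0.2 mg/mL) in phosphate buffer, 20 min incubation with compound at 0.1-50 μM alongside isoform-specific substrates and a positive control. Substrate remaining monitored by LC-MS/MS at each concentration; IC50 derived.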

Series [3] in a line: Toxicity in female Sprague-Dawley rat assessed as effect on food consumption at 50 to 450 mg/kg/day, po administered for 4 weeks measured at 1 week interval. Type of series: organism-based. The following applies: in vivo, 672 h, dose 50-450 mg/kg/day. The procedure, abridged: (§1)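 SD rats, 6-7 weeks old (96 in total), split into vehicle, 50, 150 and 450 mg/kg/day groups of 12 females and 12 males each, given oral doses once daily for 4 weeks, then 2 weeks of recovery. Mortality, body weight, food intake, eyes, urine and neuropsychic signs were observed. Organ and bone marrow histopathology was done on 8 rats per sex per group after the last dose and on the remaining 4 per sex after 14 days of recovery.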

Series [4] in a line: Toxicity in female Sprague-Dawley rat assessed as abnormalities in urine at 50 to 450 mg/kg/day, po administered for 4 weeks measured within last 7 days of treatment period. The following applies: in vivo, 672 h, dose 50-450 mg/kg/day. Type of series: organism-based. The procedure, abridged:
(§2)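 SD rats, 6-7 weeks, 12 male and 12 female per group. Oral dosing once daily at 50, 150 or 450 mg/kg/day or vehicle for 4 weeks, then 2-week recovery. 8 per sex dissected after last dose, remaining 4 per sex after 14-day recovery. Body weight, urine, food intake and clinical signs monitored.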

The nature of series [5]: Toxicity in female Sprague-Dawley rat assessed as changes in neuropsychic symptoms at 50 to 450 mg/kg/day, po administered for 4 weeks measured during last 24 hrs of treatment period. Type of series: organism-based. The note with it: in vivo, 672 h, dose 50-450 mg/kg/day. Put shortly: as §1
Series [6] can be described thus: Toxicity in female Sprague-Dawley rat assessed as mortality at 50 to 450 mg/kg/day, po administered for 4 weeks followed by 2 week recovery period. The note with it: in vivo, 672 h, dose 50-450 mg/kg/day. Type of series: organism-based. Put shortly: as §1
Series [7] is described as follows: Toxicity in female Sprague-Dawley rat assessed as abnormalities in urine at 50 to 450 mg/kg/day, po administered for 4 weeks followed by 2 week recovery period measured within last 7 days of recover period. Type of series: organism-based. The following applies: in vivo, 672 h, dose 50-450 mg/kg/day. Put shortly: as §2
Series [8] is described as follows: Toxicity in female Sprague-Dawley rat assessed as histopathological changes at 50 to 450 mg/kg/day, po administered for 4 weeks followed by 2 week recovery period. Type of series: organism-based. The note with it: in vivo, 672 h, dose 50-450 mg/kg/day. Put shortly: as §1
Series [9] in a line: Toxicity in male Sprague-Dawley rat assessed as ophthalmic changes at 50 to 450 mg/kg/day, po administered for 4 weeks followed by 2 week recovery period measured within 7 days of post recover period. The note with it: in vivo, 672 h, dose 50-450 mg/kg/day. The class given is organism-based.
Series [10] can be described thus: Toxicity in male Sprague-Dawley rat assessed as histopathological changes at 50 to 450 mg/kg/day, po administered for 4 weeks followed by 2 week recovery period. The class given is organism-based. The following applies: in vivo, 672 h, dose 50-450 mg/kg/day.
Series [11] in a line: Toxicity in male Sprague-Dawley rat assessed as histopathological changes in bone marrow at 450 mg/kg/day, po administered for 4 weeks followed by 2 week recovery period. The class given is organism-based. The following applies: in vivo, 672 h.
Series [12] is described as follows: Toxicity in female Sprague-Dawley rat assessed as change in white blood cell count at 50 mg/kg/day, po administered for 4 weeks followed by 2 week recovery period (Rvb =3.61 +/- 0.75 10^9/L). The class given is organism-based. The note with it: in vivo, 672 h.
A short description of series [13]: Toxicity in female Sprague-Dawley rat assessed as change in platelet count at 50 mg/kg/day, po administered for 4 weeks followed by 2 week recovery period (Rvb =1051 +/- 122 10^9/L). The class given is organism-based. The note with it: in vivo, 672 h.
Series [14] in a line: Toxicity in female Sprague-Dawley rat assessed as change in mean corpuscular volume at 50 mg/kg/day, po administered for 4 weeks followed by 2 week recovery period (Rvb =56.1 +/- 0.8 fL). The following applies: in vivo, 672 h. The class given is organism-based.
Series [15] can be described thus: Toxicity in male Sprague-Dawley rat assessed as change in reticulocyte level at 50 mg/kg/day, po administered for 4 weeks followed by 2 week recovery period (Rvb =2.48 +/- 0.34 %). Type of series: organism-based. The note with it: in vivo, 672 h.
A short description of series [16]: Toxicity in male Sprague-Dawley rat assessed as change in neutrophil level at 50 mg/kg/day, po administered for 4 weeks followed by 2 week recovery period (Rvb =15.9 +/- 3.4 %). The class given is organism-based. The following applies: in vivo, 672 h.
A short description of series [17]: Toxicity in female Sprague-Dawley rat assessed as change in lymphocyte level at 50 mg/kg/day, po administered for 4 weeks followed by 2 week recovery period (Rvb =76.9 +/- 4.6 %). The following applies: in vivo, 672 h. The class given is organism-based.
A short description of series [18]: Toxicity in female Sprague-Dawley rat assessed as change in platelet count at 150 mg/kg/day, po administered for 4 weeks followed by 2 week recovery period (Rvb =1051 +/- 122 10^9/L). The class given is organism-based. The note with it: in vivo, 672 h.
Series [19] in a line: Toxicity in male Sprague-Dawley rat assessed as change in mean corpuscular volume at 150 mg/kg/day, po administered for 4 weeks followed by 2 week recovery period (Rvb =57.5 +/- 2.0 fL). The class given is organism-based. The note with it: in vivo, 672 h.
The nature of series [20]: Toxicity in female Sprague-Dawley rat assessed as change in hemoglobin count at 150 mg/kg/day, po administered for 4 weeks followed by 2 week recovery period (Rvb =136 +/- 7 g/L). Type of series: organism-based. The following applies: in vivo, 672 h.
A short description of series [21]: Toxicity in female Sprague-Dawley rat assessed as change in neutrophil level at 150 mg/kg/day, po administered for 4 weeks followed by 2 week recovery period (Rvb =18.5 +/- 5.3 %). Type of series: organism-based. The following applies: in vivo, 672 h.
Series [22] is described as follows: Toxicity in female Sprague-Dawley rat assessed as change in lymphocyte level at 150 mg/kg/day, po administered for 4 weeks followed by 2 week recovery period (Rvb =76.9 +/- 4.6 %). The class given is organism-based. The note with it: in vivo, 672 h.
Series [23] can be described thus: Toxicity in male Sprague-Dawley rat assessed as change in lymphocyte level at 150 mg/kg/day, po administered for 4 weeks followed by 2 week recovery period (Rvb =77.4 +/- 3.7 %). The following applies: in vivo, 672 h. The class given is organism-based.
Series [24] can be described thus: Toxicity in female Sprague-Dawley rat assessed as change in platelet count at 450 mg/kg/day, po administered for 4 weeks followed by 2 week recovery period (Rvb =1051 +/- 122 10^9/L). The class given is organism-based. The following applies: in vivo, 672 h.
Series [25] can be described thus: Toxicity in male Sprague-Dawley rat assessed as change in reticulocyte level at 450 mg/kg/day, po administered for 4 weeks followed by 2 week recovery period (Rvb =2.48 +/- 0.34 %). The class given is organism-based. The note with it: in vivo, 672 h.
Series [26] can be described thus: Toxicity in male Sprague-Dawley rat assessed as change in neutrophil level at 450 mg/kg/day, po administered for 4 weeks followed by 2 week recovery period (Rvb =15.9 +/- 3.4 %). Type of series: organism-based. The note with it: in vivo, 672 h.
Series [27] can be described thus: Toxicity in male Sprague-Dawley rat assessed as change in lymphocyte level at 450 mg/kg/day, po administered for 4 weeks followed by 2 week recovery period (Rvb =77.4 +/- 3.7 %). The note with it: in vivo, 672 h. The class given is organism-based.

Cytochrome P450 2C19, sequence (P33261 whole entry, canonical isoform): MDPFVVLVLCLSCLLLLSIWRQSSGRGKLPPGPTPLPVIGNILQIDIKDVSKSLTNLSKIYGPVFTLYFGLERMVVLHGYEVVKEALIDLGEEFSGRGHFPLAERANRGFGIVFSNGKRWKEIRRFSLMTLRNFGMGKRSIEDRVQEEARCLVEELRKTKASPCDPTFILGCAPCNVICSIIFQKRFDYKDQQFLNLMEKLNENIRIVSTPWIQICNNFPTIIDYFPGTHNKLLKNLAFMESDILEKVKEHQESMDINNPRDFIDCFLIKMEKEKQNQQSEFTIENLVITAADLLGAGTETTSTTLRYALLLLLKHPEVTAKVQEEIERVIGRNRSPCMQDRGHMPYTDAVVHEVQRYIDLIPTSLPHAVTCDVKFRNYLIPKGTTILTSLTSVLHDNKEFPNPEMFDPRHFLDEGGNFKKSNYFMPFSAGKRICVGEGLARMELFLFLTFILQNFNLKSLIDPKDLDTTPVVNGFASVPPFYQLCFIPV

In the case of `CC(=O)NC[C@@H]1OC(=O)N2c3cc(F)c(N4CC[S+]([O-])CC4)cc3OC[C@@H]12`, the Activity result in series [1] is listed as “Non-Toxic”.
In series [2], `CC(=O)NC[C@@H]1OC(=O)N2c3cc(F)c(N4CCSCC4)cc3OC[C@@H]12` gave a pIC50 of 4.32. Further, the Activity entry in series [3], in [4], in [5], in series [6], in [7] and in series [8] was “Non-Toxic” throughout. Further, the Activity result in series [9] was “Non-Toxic”; in series [10], “Non-Toxic”; in series [11] it was “Non-Toxic”; in [12] it was 4.2 10^9/L; in series [13] it was 1094 10^9/L; in [14], 56.5 fL. Moreover, the Activity in series [15] was 2.97%; in series [16], 13%; in [17] it was 80.7%; in [18], 787 10^9/L; in series [19] it was 58.5 fL; in series [20], 124 g/L. Besides, the Activity in [21] is 12.2%; in series [22], 83%; in [23], 77.3%; in series [24] it was 735 10^9/L; in [25], 2.99%; in series [26], 13.7%. For the same compound, the Activity in series [27] worked out at 80.7%.
